Source: PubChem BioAssay (several laboratories)
Rows were chosen to be rich in hits. Some 2.8% of all compounds tested hit in one or more screens of this group.
Measles CPE: protection of cells from measles virus. Measles virus-infected cells, CPE protection, absorbance. protection (pct of control), % at 4 µM. hit rate 1.5% among 140,000. AID 841; in the data active means protection mostly above about 24%, no sharp cut-off; inactive means mostly below about 26%
NPY2 pot ag: potentiates or activates human NPY-Y2 receptor; cells expressing NPY-Y2, potentiator/agonist read-out; P49146; AID 1359; hit rate 0.45% among 220,000; activation, % at 3.6 µM; in the data active means activation above about 27%;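 further: cells stimulated with NPY near EC25 plus isoproterenol at EC100; 0% = vehicle plus submaximal agonist and 100% = vehicle plus saturating agonist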
NPY-Y1 antag: antagonists of human neuropeptide Y receptor Y1; P25929; HEK293-CNG Y1 cells, membrane potential fluorescence; NPY at EC95, then isoproterenol; inhibition, % at 3.6 µM; hit rate 1% among 200,000; AID 1040;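 active means inhibition above the campaign mean inhibition of all tested compounds plus 3 SD, cut at about 20% in these data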;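 further: 0% = DMSO wells given NPY plus isoproterenol and 100% = isoproterenol alone without NPY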
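Test system: HEK293 cells co-expressing NPY Y1 receptor and cyclic-nucleotide gated channel; Also added: NPY (25 nM), isoproterenol (1 µM), Ro 20-1724 (25 µM); Compound dosing: one concentration, 3.6 µM, in 0.4% DMSO; Timing: dye 3 h, compound 60 min room temperature, stimulation 45 min; Technique: Membrane-potential fluorescent dye readout.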
Rad51 HR inh: blocks human Rad51 in homologous recombination. Q06609. hRad51 DNA strand exchange, fluorescence dequenching. inhibition, % at 10 µM. hit rate 0.085% among 200,000;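 active means inhibition above 40% at the single screening dose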;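 further: 0% = DMSO control wells and 100% = blanks with heterologous ssDNA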
Target sequence (Q06609 whole entry, looked up): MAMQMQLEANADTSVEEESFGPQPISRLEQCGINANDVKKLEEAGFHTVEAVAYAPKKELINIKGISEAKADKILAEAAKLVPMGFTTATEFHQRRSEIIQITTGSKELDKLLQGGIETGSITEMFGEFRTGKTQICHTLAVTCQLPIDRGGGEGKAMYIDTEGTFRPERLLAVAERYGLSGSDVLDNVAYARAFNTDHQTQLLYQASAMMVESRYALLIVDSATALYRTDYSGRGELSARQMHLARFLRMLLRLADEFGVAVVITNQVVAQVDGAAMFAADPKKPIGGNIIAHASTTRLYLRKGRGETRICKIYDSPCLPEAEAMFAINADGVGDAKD
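material = hRad51 filaments on single-stranded DNA | reagent = Donor/quencher-labelled 47-bp dsDNA substrate | compound = 10 µM final, single point | schedule = strand-exchange reaction 15 min at room temperature | measured by = fluorescein emission 520 nm, excitation 485 nm | read-out basis = % inhibition versus plate control and blank means | benchmarks = plate controls and plate blanks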
NPY1 pot ag: human NPY-Y1 potentiation or agonism, primary screen | P25929 | NPY-Y1 expressing cells, potentiator/agonist activation | activation, % at 3.6 µM | hit rate 0.37% among 220,000; in the data active means activation above about 33%, passing the limit was not always enough;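 further: cells stimulated with NPY at EC10 then isoproterenol at EC100; 0% = low agonist plus stimulus and 100% = saturating agonist plus stimulus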
NPY Y2 blocker: blocks the human neuropeptide Y Y2 receptor. P49146. NPY-Y2 expressing cells, antagonist mode. inhibition, % at 2.7 µM. hit rate 0.99% among 140,000;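 further: 0% = vehicle with agonist challenge and 100% = reference antagonist with challenge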
NPY1 antag conf: confirmation of human neuropeptide Y receptor Y1 antagonists; shares compounds with NPY-Y1 antag; HEK293-CNG NPY-Y1, membrane potential fluorescence, cAMP; NPY challenge against isoproterenol-raised cAMP; inhibition, % at 3.6 µM; hit rate 21% among 1,200; AID 1254; in the data active means inhibition above about 20%;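 further: 0% = vehicle with agonist plus stimulus and 100% = stimulus alone without agonist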
NPY-Y2 antag ct: counter-screen for NPY-Y1 antagonists: human NPY-Y2 antagonism. shares compounds with NPY-Y1 antag. HEK293 NPY-Y2 CNG membrane potential fluorescence; cells given NPY, then isoproterenol. inhibition, % at 3.6 µM. hit rate 28% among 1,200;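 further: 0% = DMSO with agonist challenge and 100% = reference antagonist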
* = called active by the depositor; i = inactive; nt = no result shown. Unless noted, no stated cut-off is given here; in the data, active means inhibition above about 17%; inactive means the rest.

SMILES	Measles CPE	NPY2 pot ag	NPY-Y1 antag	Rad51 HR inh	NPY1 pot ag	NPY Y2 blocker	NPY1 antag conf	NPY-Y2 antag ct
CC(C)(C)C(=O)OCc1cn(-c2ccc(Cl)cc2)nn1	3	-9	3	-2	-4	5	nt	nt
COC(=O)c1ccc(CSc2nc3c(c(=O)n2-c2ccc(F)cc2)SCC3)o1	12	-8	21*	2	3	8	7	5
COc1ccc(N2CCN(c3nc4c(c(=O)n(C)c(=O)n4C)n3Cc3ccccc3)CC2)cc1	8	18	-11	-2	-10	3	nt	nt
O=C(O)CCc1ccc(-c2ccc(Br)cc2)o1	12	-11	23*	-3	-30	10	12	13
CCOC(=O)C1(CC2CCCCO2)CCN(Cc2c(C)cc(C)cc2-n2cccn2)CC1 (centres undefined)	nt	-10	24*	23	-15	nt	9	8
COc1cc(-c2nnc(-c3ccco3)o2)ccc1OCc1ccccc1	52	-7	4	-4	-14	7	nt	nt
Cc1ccc(Cl)cc1N1CCN(Cc2nnnn2Cc2ccco2)CC1	30	-5	13	nt	-8	9	nt	nt
COc1ccc([N+](=O)[O-])cc1/C=N/NC(=O)Cc1ccccc1	nt	-13	3	2	1	nt	nt	nt
CCc1cccc(CC)c1NC(=O)C(NS(=O)(=O)c1cccs1)c1ccccc1 (centres undefined)	8	7	23*	-1	-41	13	23*	10
Cc1ccc(N2C(=O)NC3(CCCCC3)C2=O)cc1	7	-11	5	nt	1	1	nt	nt
CC(C)(C)C(=O)Nc1cc2nn(-c3ccccc3)nc2cc1Cl	8	16	20*	-4	6	0	2	4
O=C(Nc1ccc(F)cc1)c1sccc1SCc1cccc(C(F)(F)F)c1	7	-32	25*	4	-15	13	9	10
COc1cc(OC)cc(C(=O)N/N=C/c2ccc(OC)c(COc3ccc(F)cc3)c2)c1	3	-80	61*	nt	-53	12	16	31*
COc1ccc(C2=NOC(C(=O)NCc3cccs3)C2)cc1OC (centres undefined)	4	-11	23*	-8	-5	7	8	9
Cc1cccc(C)c1NC1=NCCCCC1	nt	-9	-2	-2	-11	nt	nt	nt
CCCN1C(=O)/C(=C/c2c(N3CCNC(=O)C3CC(=O)OC)nc3c(C)cccn3c2=O)SC1=S (centres undefined)	nt	13	nt	i	27	nt	nt	nt
CCOC(=O)c1cnc2ccc(OCC)cc2c1N1CCN(c2ccccc2OC)CC1	6	-13	9	-3	-51	5	nt	nt
Cc1cc(C(F)(F)F)nc2c(Cl)c(C(C)(C)C)nn12	nt	20	nt	-7	21	nt	nt	nt
CCOC(=O)c1c(NC(C)=O)sc2c(OCC(O)CNC(C)(C)C)c(Br)ccc12 (centres undefined)	nt	-108	122*	14	-198	nt	98*	115*
O=C(COC(=O)COc1ccc2ccccc2c1)NCC(F)(F)F	nt	-32	29*	-26	-50	nt	18	13
N#C/C(=C\c1ccc(OC(=O)c2ccc(Cl)s2)cc1)c1nc2ccccc2[nH]1	1	4	5	9	3	1	nt	nt
COc1ccccc1NC(=O)NCC(=O)Nc1ccc(F)c(F)c1	14	12	5	4	1	-1	nt	nt
Cc1ccc(NC(=O)c2ccc(C(C)(C)C)cc2)cc1-n1cnnn1	nt	-4	2	33	-3	nt	nt	nt
CN1CCC(N2CCN(c3cccc(C(F)(F)F)c3)CC2)CC1	5	3	3	5	-24	6	nt	nt
Cc1cc(C)nc(NNC(=O)c2ccccc2O)n1	nt	4	2	3	13	nt	nt	nt
SMILES	Measles CPE	NPY2 pot ag	NPY-Y1 antag	Rad51 HR inh	NPY1 pot ag	NPY Y2 blocker	NPY1 antag conf	NPY-Y2 antag ct
Cc1ccccc1CSCCNC(=O)CSCc1ccc([N+](=O)[O-])cc1	4	-4	20*	nt	-19	6	2	8
COc1ccc(N(C)S(=O)(=O)c2cccc(C(=O)NC3CCCCCC3)c2)cc1	nt	-19	39*	1	-13	nt	10	12
COCCOC(=O)c1c(C)oc2ccc(O)c(CN3CCC(C)CC3)c12	20	-8	15	-3	-15	13	nt	nt
Cc1cccc(C(=O)Nc2cccc(OC(=O)c3cccc(C)c3)c2)c1	1	-24	27*	-3	-3	17	17	11
CC(C)CN1CCN(Cc2cccn2-c2ccc(Cl)cn2)CC1CCO (centres undefined)	nt	-21	33*	nt	-19	nt	8	8
O=C(NCc1ccc2c(c1)CCO2)Nc1ccccc1	nt	-3	nt	3	-12	nt	nt	nt
O=[N+]([O-])c1ccc(Sc2ncccn2)c([N+](=O)[O-])c1	nt	23	nt	-9	23	nt	nt	nt
COCC(=O)Nc1ccccc1Br	5	10	-1	2	5	4	nt	nt
Cc1ccc(N2C(=O)NC(C(F)(F)F)(C(F)(F)F)C3=C2CC(C)(C)CC3=O)cc1	12	-8	1	0	6	-1	nt	nt
CCCc1cc(C(=O)OC)c(NC(=O)c2cc(C)on2)s1	16	8	20*	6	-20	2	8	5
N#Cc1nc(-c2ccc(F)cc2)oc1NCc1cccc2c1OCO2	12	-9	22*	-6	-25	15	16	15
O=C(NCc1ccco1)C(c1ccco1)N(Cc1cccs1)C(=O)Cn1nnc2ccccc21 (centres undefined)	3	4	1	8	-16	3	nt	nt
O=C1N[C@@H](Cc2cn(S(=O)(=O)c3c(F)c(F)c(F)c(F)c3F)c3ccccc23)C(=O)N[C@H]1Cc1ccccc1	nt	nt	nt	2	nt	nt	nt	nt
Cc1cccc(NC(=O)c2cc(Cl)nc3ccccc23)c1	20	-58	24*	nt	-107	16	8	12
CCOC(=O)c1sc(N(Cc2ccccc2)C(=O)CSc2ncn[nH]2)nc1C	16	-16	3	-5	-11	4	nt	nt
COc1ccc(NC(=O)c2sccc2SCc2cccc(C(F)(F)F)c2)cc1	9	-27	32*	2	-26	6	7	8
O=[N+]([O-])c1ccc(C2CCCC/C2=N\OCc2cccc(F)c2)c([N+](=O)[O-])c1 (centres undefined)	20	-12	31*	nt	-37	0	11	11
